Test results from ChEMBL document CHEMBL5150070, “Tricyclic SpiroLactams Kill Mycobacteria In Vitro and In Vivo by Inhibiting Type II NADH Dehydrogenases” (J Med Chem, 2022).
Values after ≈ are worked out from the molar mass of the structure shown.

Legend:
[1] = tested on: Escherichia coli; assay: Antibiotic activity against Escherichia coli deltatolC BW25113 deltatolC assessed as reduction in bacterial cell growth by measuring resazurin reduction incubated for 6 days by fluorescence microplate based assay; format: functional; conditions: 144 h, time 6 day
In short: (§1)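 E. coli BW25113, E. coli ΔtolC and S. aureus SH1000 were cultured and tested in cation-adjusted Mueller Hinton II broth. Viability was read by adding resazurin and measuring resorufin fluorescence at Ex 530 nm / Em 590 nm.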

[2] = tested on: Bacillus subtilis; assay: Antibiotic activity against Bacillus subtilis ATCC6633 assessed as reduction in bacterial cell growth by measuring resazurin reduction incubated for 6 days by fluorescence microplate based assay; format: functional; conditions: ATCC6633, 144 h, time 6 day
[3] = tested on: Mycobacteroides abscessus; assay: Antibiotic activity against Mycobacterium abscessus CIP104536, Smooth variant assessed as reduction in bacterial cell growth by measuring resazurin reduction incubated for 6 days by fluorescence microplate based assay; format: functional; conditions: 144 h, time 6 day
[4] = tested on: Mycobacterium tuberculosis; assay: Bactericidal activity against Non-replicating Mycobacterium tuberculosis ss18b-lux assessed as decrease in colony forming unit measured at 4.8 uM after 1 weeks; format: functional
In short: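 Streptomycin-dependent 18b-lux starved of streptomycin for 14 days (OD600 reset to 0.2 on days 7 and 13) to become non-replicating. Diluted to OD600 0.15 on dispensed compound and held at 37°C. On day 7, active wells plated on 7H11-OADC with 50 µg/mL streptomycin and incubated up to 8 weeks for cfu.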

[5] = tested on: Klebsiella pneumoniae; assay: Antibiotic activity against Klebsiella pneumoniae LMG 2095 assessed as reduction in bacterial cell growth by measuring resazurin reduction incubated for 6 days by fluorescence microplate based assay; format: functional; conditions: LMG 2095, 144 h, time 6 day
[6] = tested on: Mycobacterium tuberculosis; assay: Antimycobacterial activity against Mycobacterium tuberculosis H37Rv assessed as reduction in bacterial cell growth by measuring resazurin reduction incubated for 6 days by fluorescence microplate based assay; format: functional; conditions: time 6 day
[7] = tested on: Mycobacterium tuberculosis; assay: Inhibition of Ndh2 in Mycobacterium tuberculosis assessed as decrease in ATP concentration measured after 24 hrs; conditions: DDE = dose-dependent effect
In short: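 Log-phase H37Rv diluted to OD600 0.01 in complete 7H9 and exposed in 96-well plates to compound added from a 100× DMSO stock, at 37°C. ATP measured with BacTiter-Glo luminescence after 4 and 24 h; three independent experiments.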

[8] = tested on: Mycobacteroides abscessus; assay: Antibiotic activity against Mycobacterium abscessus CIP104536, Rough variant assessed as reduction in bacterial cell growth by measuring resazurin reduction incubated for 6 days by fluorescence microplate based assay; format: functional; conditions: 144 h, time 6 day
[9] = Metabolic stability in mouse liver microsomes; format: ADME, Microsome
[10] = Toxicity in noninfected zebrafish larvae assessed as toxic effect; parameters: species or system Danio rerio; conditions: in vivo
[11] = tested on: Escherichia coli; assay: Antibiotic activity against Escherichia coli BW25113 assessed as reduction in bacterial cell growth by measuring resazurin reduction incubated for 6 days by fluorescence microplate based assay; format: functional; conditions: BW25113, 144 h, time 6 day; in short: as §1
[12] = tested on: Mycobacterium tuberculosis; assay: Antibiotic activity against Mycobacterium tuberculosis H37Rv assessed as reduction in bacterial cell growth by measuring resazurin reduction incubated for 6 days by fluorescence microplate based assay; format: functional; conditions: 144 h, time 6 day

## CC(C)[C@H]1CO[C@]23CCN(Cc4ccc(C(F)(F)F)cc4)C[C@H]2CCC(=O)N13
[1]
  MIC: 100 µM (≈ 39.6 µg/mL)
[2]
  MIC: > 100 µM
[3]
  MIC: 5 µM (≈ 1.98 µg/mL)
[4]
  Activity: 1 log10CFU
[5]
  MIC: > 100 µM
[6]
  MIC98: 0.1 µM (≈ 0.0396 µg/mL)
[7]
  inhibition: Dde
[8]
  MIC: 6.3 µM (≈ 2.5 µg/mL)
[9]
  Drug metabolism: Metabolite_Detected
[10]
  Activity: Non-Toxic
[11]
  MIC: > 100 µM
[12]
  MIC: 0.1 µM (≈ 0.0396 µg/mL)
